# Assay outcomes as filed in PubChem BioAssay.
# APJ ag = agonists of human apelin receptor APJ, primary screen, CHO-K1 cells, PathHunter beta-arrestin, luminescence; P35414; 0% DMSO wells, 100% apelin; 330,000 compounds, 0.11% hits; activation, % at 20 µM; AID 2520, 2010;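 active = activation more than six SD over the plate average, tested at 20 µM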;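 note: 0% = DMSO alone and 100% = apelin-13 at 10 nM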
#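 Test system: CHO-K1 APJ beta-arrestin complementation cell line | Compound: Single test compound dose, 20 µM final, 1% DMSO | Incubation: Compound 90 min 25 °C, reagent 1 h | Measured by: beta-gal luminescence | Read-out basis: APJ–arrestin association signal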
# Beta2AR agonist = beta2AR agonists driving receptor internalization, primary screen, cell-based, FAP fluorogen, flow cytometry; 340,000 compounds, 0.43% hits; response, % (no concentration beside the values); AID 504454, 2011; Beta-2 adrenergic receptor (Homo sapiens), P07550; Am2.2-beta2AR cells;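 active = response above a set limit, near 3 SD of response in nonfluorescent compounds, cut at about 42% in these data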
# APJ antagonist = antagonists of human apelin receptor APJ, primary screen, CHO-K1 cells, beta-arrestin complementation, luminescence. P35414. inhibition, % at 20 µM. 330,000 compounds, 0.32% hits;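 active = inhibition above about 40% at 20 µM, limit read from the data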;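 note: cells challenged with 10 nM apelin-13 agonist together with compound; plate controls were apelin-13 plus DMSO wells for no effect and DMSO wells lacking apelin-13 for full effect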
# EBI2 antag = EBI2 receptor antagonists, beta-arrestin recruitment, primary screen, cell-based, luminescence, 7a,25-OHC stimulation, uHTS | 7a,25-OHC stimulated | inhibition, % at 5 µM | 360,000 compounds, 0.81% hits; in the data active = inhibition above about 38%;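 note: enzyme fragment complementation signal reports receptor beta-arrestin coupling in cells; 0% = agonist plus DMSO wells and 100% = wells without agonist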
# CCR6 antag = CCR6 receptor antagonists, primary screen, cell-based, CHO-K1, luminescence, beta-arrestin, uHTS. C-C chemokine receptor type 6 (Homo sapiens), P51684. CHO-K1 CCR6 PathHunter beta-arrestin, CCL20-stimulated. inhibition, % at 20 µM. 340,000 compounds, 0.49% hits;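 active = compounds whose inhibition of the agonist-driven luminescence signal at 20 µM reaches about 50%, limit read from the data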;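 note: cells stimulated with CCL20 at 14 nM final; plate controls were DMSO with CCL20 for no effect and DMSO without agonist for full effect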
# Target sequence (P51684 whole entry, looked up): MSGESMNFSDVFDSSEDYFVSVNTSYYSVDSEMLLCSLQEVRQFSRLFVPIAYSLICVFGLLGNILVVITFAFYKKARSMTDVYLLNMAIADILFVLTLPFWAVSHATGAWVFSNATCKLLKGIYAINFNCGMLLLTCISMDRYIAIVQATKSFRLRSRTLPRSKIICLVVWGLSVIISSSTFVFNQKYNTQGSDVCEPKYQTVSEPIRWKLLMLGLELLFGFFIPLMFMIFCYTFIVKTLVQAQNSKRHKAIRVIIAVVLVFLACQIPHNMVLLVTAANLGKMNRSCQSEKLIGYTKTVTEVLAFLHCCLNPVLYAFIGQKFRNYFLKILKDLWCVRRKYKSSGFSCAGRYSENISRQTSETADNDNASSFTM
# CXCR6 inh = CXCR6 receptor inhibitors, primary screen, cell-based, beta-arrestin, luminescence, CHO-K1 PathHunter, 1536-well | 360,000 compounds, 0.36% hits | C-X-C chemokine receptor type 6 (Homo sapiens), O00574 | inhibition, % at 20 µM; in the data active = inhibition above about 34%, passing the limit was not always enough;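 note: antagonist mode with CXCL16 agonist at 10 nM final; 0% = 10 nM CXCL16 with DMSO and 100% = unstimulated wells without agonist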
# Active calls of the source: *; / = no result shown. This is a sample that favours compounds with a hit; in the whole collection about 1.8% have one here.
SMILES,APJ ag,Beta2AR agonist,APJ antagonist,EBI2 antag,CCR6 antag,CXCR6 inh
Cc1c(Cl)cccc1NC(=S)NCc1ccc(F)cc1,2,0,-3,-5,4,-9
Oc1ccc(CN2CCCCC2)c2cccnc12,0,0,-7,22,16,1
CN(C)c1ccc2nc3ccc(=O)cc-3sc2c1,/,/,/,-4,/,-1
O=C(Nc1ccc(S(=O)(=O)Nc2nccs2)cc1)c1nn(-c2ccccc2)ccc1=O,2,58*,-7,-13,-4,4
CCCCn1c(N)c(C(=S)NC(=O)CC(C)C)c(=O)n(C)c1=O,/,7,/,1,/,48*
CC1=CN2C(=N)/C(=C/c3ccc(Sc4ccc(Cl)cc4)o3)C(=O)N=C2S1,-3,-17,20,3,52*,19
CC(=O)c1c(N2CCN(C)CC2)nc(=S)n(Cc2ccccc2)c1C,1,-1,-5,-3,1,9
COc1cc(S(=O)(=O)NC2CC(C)(C)NC(C)(C)C2)c(OC)cc1Cl,-4,-4,4,-31,-4,0
Cc1ccccc1Nc1nc(NCc2ccco2)c2ccccc2n1,1,10,-7,-7,7,-7
CC(C)(C)N(Cc1ccccc1)C(=O)CSc1nnc(CNc2ccc(F)cc2)o1,-2,-6,-2,47*,-5,-2
CCOc1cc(CNC(C)(C)CO)cc(Br)c1OCc1ccc(Cl)cc1Cl,-7,34,-20,-21,50*,-6
CCc1nc2ccc(C(=O)NCCOc3ccc(OC)cc3)cn2c1N(CCC(C)C)CCN(C)C,/,/,/,13,/,9
OC(CNCCc1ccc(C(F)(F)F)cc1)COC(c1ccccc1)c1ccccc1 (centres undefined),-1,20,-27,20,60*,32
Cc1cc(-c2cc(C(=O)NCc3ccccc3)on2)nc(NCC2CC2)n1,-7,-1,-2,2,7,-5
O=C(c1ccco1)N1CCN(S(=O)(=O)c2ccc(Cl)cc2)CC1,2,-12,-1,-3,2,9
Cc1nn(CC(=O)Nc2ccccc2C(F)(F)F)c(=O)c2cccn12,-6,-1,-2,-2,-3,-6
O=C(Nc1nnc(C2CC2)s1)c1cc([N+](=O)[O-])ccc1N1CCCCC1,-3,-18,16,12,72*,20
CCn1ncc(S(=O)(=O)Nc2cccnc2)c1C,6,1,-19,-16,4,-6
COc1cccc(CNC(=O)[C@@H]2CCCN2C(=O)[C@H]2CCCCN2S(=O)(=O)c2ccc(OC)c(C)c2)c1,/,/,/,-10,/,-3
CCC(/C=C1\Sc2ccc(OC)cc2N1CCO)=C\c1sc2ccc(OC)cc2[n+]1CCO,-2,23,-33,9,68*,9
O=C(NCc1cccc(C(F)(F)F)c1)C1C(=O)Nc2ccccc2C(=O)N1C1CCCC1 (centres undefined),/,/,/,-8,/,/
CN(C)c1ccc(N=Nc2ccccc2C(=O)OCC(=O)NCC2CCCCC2)cc1,-8,10,22,21,54*,17
COc1ccc(Nc2nc(N3CCCC3)c3ccccc3n2)cc1,10,18,1,-16,-7,3
Cc1c(C(=O)OCC(=O)NCc2ccco2)cccc1[N+](=O)[O-],-2,-3,3,-5,2,3
O=C(CS(=O)(=O)Cc1ccccc1)c1ccccc1,/,/,/,16,/,5
SMILES,APJ ag,Beta2AR agonist,APJ antagonist,EBI2 antag,CCR6 antag,CXCR6 inh
Cc1c(C(=O)Nc2ccc3c(c2)OCCO3)sc2ncnc(N3CCCCC3C)c12 (centres undefined),2,15,-26,13,11,2
O=C(CN1CCN(S(=O)(=O)c2ccc(Br)cc2)CC1)Nc1ccc2c(c1)OCO2,-4,-1,-19,9,8,62*
O=C(Nc1ccc(N2CCCC2)c(Cl)c1)c1cccc(-c2cc3ccccc3oc2=O)c1,-1,61*,3,4,21,4
COc1ccc(C(=O)c2ccc(Cl)c([N+](=O)[O-])c2)cc1,0,48*,-11,-4,-4,-7
Oc1[nH]c2ccccc2c1N=Nc1nc2ccccc2s1,-8,-2,37,14,58*,28
N#CC1C(=O)NC(c2ccccc2)=CC1c1ccccc1 (centres undefined),/,-3,/,-16,52*,22
Cc1ccc2[nH]c(O)c(N=Nc3nc4ccccc4s3)c2c1,-7,13,30,18,49,42*
Cc1cn(-c2cc(NC(=O)c3ccc(C)c(NC(=O)c4cccc(-c5cn[nH]c(=O)c5)c4)c3)cc(C(F)(F)F)c2)cn1,0,78*,-12,-10,9,3
COCCN(CC(=O)Nc1cccc(C)c1C)C(=O)C1(c2ccc(Cl)cc2)CCC1,-3,8,7,0,12,6
CCC(=O)Nc1cccc(C(=O)/C=C/c2ccccc2)c1,-4,54*,-2,-36,17,15
Cc1cc(C(=O)Cn2ncc(Cl)c(Cl)c2=O)c(C)n1CC(F)(F)F,-3,43*,12,14,19,8
COc1cccc(C(=O)OCC(=O)N2CCc3ccccc3C2)c1OC,-4,/,1,-3,2,0
O=[N+]([O-])c1cc([N+](=O)[O-])c2nonc2c1Nc1ccc(O)cc1,0,15,7,-2,51*,28
CC1CN(CC(O)c2ccc(Br)cc2)CCO1 (centres undefined),/,-7,/,3,3,-12
CCCCN(CC)CCNS(=O)(=O)c1ccc2c(c1)oc(=O)n2C,-5,-9,-7,1,10,-7
CCCN(CCC)CCNS(=O)(=O)c1ccc2c(c1)oc(=O)n2C,-1,-2,3,0,119*,-4
COc1cc(/C=C2/C(=N)N3C=CSC3=NC2=O)ccc1OCCCOc1cc(C)ccc1C,-4,63*,14,18,-1,9
Nc1cccc2c1C(=O)N(C(=O)c1ccco1)C2=O,-2,1,21,3,5,-2
CN1CCN(C(=O)c2cc3cc(F)ccc3[nH]2)CC1,0,-3,7,12,8,-2
S=C(Nc1ccccc1)Nc1nc2ccccc2n1CCOc1ccc(Br)cc1,3,2,0,0,-7,8
N#CCC(=O)N/N=C/c1ccc(Cl)cc1,0,2,7,2,4,1
Cc1ccc2cccc(OC(=O)c3ccc4c(c3)OCCO4)c2n1,-4,6,26,-13,52*,35
